# Experimental data taken from ChEMBL document CHEMBL1141435, “Serinocyclins A and B, cyclic heptapeptides from Metarhizium anisopliae” (J Nat Prod, 2007).
# Columns and labels:
# Botrytis = assay: Antifungal activity against Botrytis cinerea at 10 ug/disc after 48 hrs by disc diffusion assay; type: functional; details: read-out: IZ
# Procedure, shortened: (§1)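 Fungal targets grown on potato dextrose agar plates (9 cm), each spread with 0.6 mL of a conidial suspension (ca. 1 × 10^6 conidia/mL H2O) and dried 1 h. Samples went onto 7 mm filter paper disks in 10 µL MeOH, air-dried 1 h, then placed on the plates. Inhibition zones were read every 24 h for 4 days. Filipin at 10 µg/disk was the positive control, MeOH and formic acid at 10 µL/disk the negatives.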
# Saccharomyces cerevisiae = assay: Antifungal activity against Saccharomyces cerevisiae at 10 ug/disc after 48 hrs by disc diffusion assay; type: functional; details: read-out: IZ
# Procedure, shortened: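 Yeast grown on 1% yeast extract, 2% peptone, 1.5% agar with either 2% dextrose or 2% glycerol. Plates were spread with 0.5 mL of a suspension in H2O adjusted to OD600 0.5 and dried 1 h. Samples went onto 7 mm paper disks in 10 µL MeOH, air-dried 1 h. Zones were read every 24 h for 4 days. Filipin at 10 µg/disk was the positive control, MeOH and formic acid the negatives.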
# Beauveria bassiana = assay: Antifungal activity against Beauveria bassiana at 10 ug/disc after 48 hrs by disc diffusion assay; type: functional; details: read-out: IZ; procedure, shortened: as §1
# Colletotrichum = assay: Antifungal activity against Colletotrichum acutatum at 10 ug/disc after 48 hrs by disc diffusion assay; type: functional; details: read-out: IZ; procedure, shortened: as §1
# Escherichia coli = assay: Antibacterial activity against Escherichia coli at 10 ug/disc after 48 hrs by disc diffusion assay; type: functional; details: read-out: IZ
# Procedure, shortened: (§2)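 Target strains grown on nutrient agar plates (9 cm), each spread with 0.6 mL of a 24 h nutrient broth culture and dried 1 h. Samples went onto 7 mm filter paper disks in 10 µL MeOH and were air-dried 1 h before placement. Inhibition zones were checked every 24 h for 4 days. Tetracycline at 10 µg/disk was the positive control, MeOH and formic acid at 10 µL/disk the negatives.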
# Bacillus cereus = assay: Antibacterial activity against Bacillus cereus at 10 ug/disc after 48 hrs by disc diffusion assay; type: functional; details: read-out: IZ; procedure, shortened: as §2
# Aedes aegypti = assay: Induction of locomotory deffect in Aedes aegypti Rockefeller larvae after 24 hrs; type: functional, organism-based
# Procedure, shortened: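 Eggs hatched under vacuum for 30 min and larvae kept at 25 °C in tap water with liver powder suspension. At 24 h posthatch, 7–11 larvae per well of a 24-well plate were placed in 0.9 mL food/water. Treatments were added in 100 µL distilled water, and effects were scored 24 h later.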
SMILES,zone of inhibition at 10 µg/disc (Botrytis) [mm],zone of inhibition at 10 µg/disc (Saccharomyces cerevisiae) [mm],zone of inhibition at 10 µg/disc (Beauveria bassiana) [mm],zone of inhibition at 10 µg/disc (Colletotrichum) [mm],zone of inhibition at 10 µg/disc (Escherichia coli) [mm],zone of inhibition at 10 µg/disc (Bacillus cereus) [mm],EC50 (Aedes aegypti) [ppm]
CN(C)[C@@H]1C(O)=C(C(N)=O)C(=O)[C@@]2(O)C(O)=C3C(=O)c4c(O)cccc4[C@@](C)(O)[C@H]3C[C@@H]12 [TETRACYCLINE],> 5,> 5,> 5,> 5,> 5,> 5,
NCC[C@H](O)C[C@H]1NC(=O)[C@H](CO)NC(=O)[C@@H]2C[C@@H](O)CN2C(=O)C2(CC2)NC(=O)[C@H](CO)NC(=O)[C@@H](CO)NC(=O)CCNC1=O [SERINOCYCLIN A],,,,,,,59
CCCCC[C@@H](O)[C@H]1C(=O)O[C@H](C)[C@@H](O)/C=C/C=C/C=C/C=C/C=C(\C)[C@@H](O)C[C@H](O)C[C@H](O)C[C@H](O)C[C@H](O)C[C@H](O)C[C@@H]1O [FILIPIN],> 5,> 5,> 5,> 5,> 5,> 5,
